Values joined by “and” are separate entries in the source; they are usually repeats but may differ in a detail not shown here. Equal entries are not always repeated.
Assays:
Mus musculus [1] = species: Mus musculus; assay: Effect on recovery time for coma induced in mice by cerebral concussion (control group); format: functional
How it was run: (§1)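 Groups of 10 mice received compound orally 1 h before head concussion, at 100 mg/kg unless another dose is noted. Vehicle was 0.5% gum arabic in saline, and controls received vehicle alone. The read-out was time to reappearance of the righting reflex (mean ± SE s), expressed as % of control. Two-tailed t-test was used.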

Mus musculus [2] = species: Mus musculus; assay: Effect on recovery time for coma induced in mice by cerebral concussion (treated group); format: functional; how it was run: as §1
Mus musculus [3] = assay: Effect on the sleeping time of mice anesthetized with halothane (treated group); format: functional
How it was run: (§2)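 Groups of 10 mice received compound orally 1 h before testing, at 100 mg/kg unless another dose is noted. Vehicle was 0.5% gum arabic in 0.9% saline, and controls received vehicle alone. Mice were exposed to 4% halothane in air at 2 L/min. Sleeping time ran from loss to recovery of righting reflex (mean ± SE s), expressed as % of control. Two-tailed t-test was used.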

Mus musculus [4] = species: Mus musculus; assay: Effect on the sleeping time of mice before halothane load (control group); format: functional; how it was run: as §2
[5] = biological target: T1, Sigma non-opioid intracellular receptor 1 (Rattus norvegicus, UniProt Q9R0C9); assay: Binding affinity for sigma receptor was evaluated by the inhibitory effect on [3H]DTG to rat whole brain membranes.; format: functional, cell membranes
T1 sequence (Q9R0C9 whole entry): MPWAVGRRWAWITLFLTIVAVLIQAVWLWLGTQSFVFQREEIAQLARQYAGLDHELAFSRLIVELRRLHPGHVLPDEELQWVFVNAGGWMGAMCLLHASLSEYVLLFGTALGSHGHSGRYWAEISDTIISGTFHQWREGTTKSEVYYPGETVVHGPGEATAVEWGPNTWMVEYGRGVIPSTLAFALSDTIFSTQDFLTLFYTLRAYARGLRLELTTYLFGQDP
How it was run: (§3)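 Bound ligand collected by filtration onto PEI-soaked filters and counted by scintillation; nonspecific binding defined with haloperidol. IC50 by nonlinear least-squares fit; mean ± SE of three experiments, or a single experiment where no SE is given.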

[6] = biological target: T1, Sigma non-opioid intracellular receptor 1; assay: Binding affinity for sigma receptor was evaluated by the inhibitory effect on [3H]DTG to rat whole brain membranes; format: cell membranes; how it was run: as §3
Mus musculus [7] = assay: Effect on Immobility Time in the Forced-Swimming Test in Mice at the dose of 1 mg/kg po; format: functional
How it was run: (§4)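 Mice, 8 per group. Dosing was oral, either as a single dose 1 h before testing on day 2 or repeated once daily for 4 days. Each mouse swam 6 min in a cylinder with 6 cm of water at 22-23 °C, and immobility was scored over the last 4 min. Results are mean ± SE seconds and % of control, analysed by one-way ANOVA with Dunnett's test.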

Mus musculus [8] = assay: Effect on Immobility Time in the Forced-Swimming Test in Mice at the dose of 10 mg/kg po; format: functional; how it was run: as §4
Mus musculus [9] = assay: Effect on Immobility Time in the Forced-Swimming Test in Mice at the dose of 0 mg/kg po; format: functional; how it was run: as §4
Mus musculus [10] = assay: Effect on the sleeping time of mice anesthetized with halothane (treated group) (30 mg/kg); format: functional; how it was run: as §2
Mus musculus [11] = assay: Effect on Immobility Time in the Forced-Swimming Test in Mice at the dose of 30 mg/kg po for repeated administration; format: functional; how it was run: as §4
Mus musculus [12] = assay: Effect on Immobility Time in the Forced-Swimming Test in Mice at the dose of 10 mg/kg po for repeated administration; format: functional; how it was run: as §4
Mus musculus [13] = assay: Effect on Immobility Time in the Forced-Swimming Test in Mice at the dose of 10 mg/kg po for single administration; format: functional; how it was run: as §4
Mus musculus [14] = assay: Effect on Immobility Time in the Forced-Swimming Test in Mice at the dose of 30 mg/kg po for single administration; format: functional; how it was run: as §4
Mus musculus [15] = assay: Effect on Immobility Time in the Forced-Swimming Test in Mice at the dose of 0 mg/kg po for single administration; format: functional; how it was run: as §4
Mus musculus [16] = assay: Effect on Immobility Time in the Forced-Swimming Test in Mice at the dose of 0 mg/kg po for repeated administration; format: functional; how it was run: as §4
Mus musculus [17] = assay: Effect on the sleeping time of mice anesthetized with halothane (treated group) (p <0.01); format: functional; how it was run: as §2
Mus musculus [18] = assay: Effect on the time required for recovery from coma induced in mice by cerebral concussion at the dose of 10 mg/kg po; format: functional
How it was run: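 In the concussion-coma test in mice (n = 10), compound was given orally 1 h before concussion, and antagonists were pre-dosed 15 min to 1 h before the test compound. The read-out was time to recovery of the righting reflex as % of control. Statistics were two-tailed t-test versus control and one-way ANOVA with Dunnett's test versus the treated group.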

SMILES	RRT (Mus musculus [1])	RRT (Mus musculus [2])	Sleeping time (Mus musculus [3])	Sleeping time (Mus musculus [4])	IC50 [6]	also measured
CC(C)=CCN1CC[C@@]2(C)c3cc(O)ccc3C[C@@H]1[C@@H]2C	170 s	<72 s	<370 s	549 s	–	–
COc1cccc2c1CCC(=O)N2CCCN1CCN(c2ccc(Cl)cc2)CC1	–	–	496 s	465 s	–	IC50 [5]: 0.46 µM
CC(C)Oc1cccc2c1CCC(=O)N2CCCN1CCN(c2cccc(Cl)c2)CC1	–	–	304 s	353 s	–	–
C[C@@H]1CN(CCCn2c3ccccc3c3ccccc32)C[C@H](C)N1 [RIMCAZOLE]	131 s	115 s	490 s	482 s	–	–
COc1cccc2c1CCC(=O)N2CCCN1CCN(c2ccccc2Cl)CC1	–	–	675 s	465 s	0.26 µM	–
COc1cccc2c1CCC(=O)N2CCCN1CCN(c2cccc(O)c2)CC1	–	–	400 s	483 s	–	IC50 [5]: 0.81 µM
Nc1cccc2c1CCC(=O)N2CCCN1CCN(c2cccc(Cl)c2)CC1	128 s	129 s	–	–	–	–
Br.O=C1CCc2c(Cl)cccc2N1CCCN1CCN(c2cccc(O)c2)CC1	–	–	529 s	564 s	0.24 µM	–
COc1cccc2c1CCC(=O)N2CCCN1CCN(c2cccc(F)c2)CC1	–	–	600 s	465 s	–	–
COc1cccc2c1CCC(=O)N2CCCN1CCN(c2cccc([N+](=O)[O-])c2)CC1	141 s	<74 s	<339 s	553 s	0.87 µM	–
COc1cccc2c1CCC(=O)N2CCCN1CCN(c2cccc(Cl)c2)CC1.Cl	180 s	<36 s	<294 s	566 s	–	Time (Mus musculus [7]): <56 s; Time (Mus musculus [8]): <61 s; Time (Mus musculus [9]): 115 s
CCCOc1cccc(N2CCN(CCCN3C(=O)CCc4c(Cl)cccc43)CC2)c1	–	–	393 s	465 s	0.37 µM	–
COc1cccc2c1CCC(=O)N2CCCN1CCN(c2cc(Cl)cc(Cl)c2)CC1	133 s	168 s	310 s	363 s	–	–
COc1cccc2c1CCC(=O)N2CCCCN1CCN(c2cccc(Cl)c2)CC1	–	–	549 s	478 s	–	–
COc1cccc2c1CCC(=O)N2CCCN1CCN(c2cccc(C)c2)CC1	–	–	426 s	353 s	–	–
COc1cccc2c1ccc(=O)n2CCCN1CCN(c2cccc(Br)c2)CC1	122 s	<70 s	–	–	–	–
COc1cccc2c1CCC(=O)N2CCCN1CCN(c2cccc(C#N)c2)CC1	–	–	465 s	553 s	–	–
COc1cccc2c1ccc(=O)n2CCCN1CCN(c2cccc(C(F)(F)F)c2)CC1	128 s	<65 s	–	–	0.82 µM	–
COc1cccc2c1CCC(=O)N2CCCN1CCN(c2cccc(Cl)c2)CC1.CS(=O)(=O)O.O	165 s	<49 s	–	613 s	–	Time (Mus musculus [7]): <140 s; Time (Mus musculus [8]): <138 s; Time (Mus musculus [9]): 199 s; Sleeping time (Mus musculus [10]): <414 s
COc1cccc(N2CCN(CCCN3C(=O)CCc4c(Cl)cccc43)CC2)c1	132 s	<36 s	<277 s	548 s	0.13 µM	–
O=c1ccc2ccccc2n1CCCN1CCN(c2cccc(Cl)c2)CC1	138 s	111 s	704 s	616 s	0.62 µM	–
COc1ccc2c(c1)CCC(=O)N2CCCN1CCN(c2cccc(Cl)c2)CC1	–	–	<770 s	566 s	–	–
O=C1CCc2c(Cl)cccc2N1CCCN1CCN(c2cccc(Cl)c2)CC1	–	–	677 s	548 s	–	–

SMILES	RRT (Mus musculus [1])	RRT (Mus musculus [2])	Sleeping time (Mus musculus [3])	Sleeping time (Mus musculus [4])	IC50 [6]	also measured
COc1cccc2c1ccc(=O)n2CCCN1CCN(c2cccc(Cl)c2)CC1	122 s	131 s	–	–	0.98 µM	–
COc1cccc(N2CCN(CCCN3C(=O)CCc4c(OC)cccc43)CC2)c1	–	–	579 s	478 s	–	–
COc1cccc2c1CCC(=O)N2CCN1CCN(c2cccc(Cl)c2)CC1	–	–	676 s	498 s	–	–
CCOc1cccc2c1CCC(=O)N2CCCN1CCN(c2cccc(Cl)c2)CC1	113 s	<31 s	<238 s	353 s	0.87 µM	–
Cc1cccc(N2CCN(CCCOc3ccc4ccc(O)nc4c3)CC2)c1C	–	–	<956 s	311 s	–	–
COc1cccc2c1CCC(=O)N2CCCN1CCN(c2cccc(C(F)(F)F)c2)CC1	134 s	<48 s	<250 s	379 s	0.49 µM	–
CN1C(=O)CN=C(c2ccccc2)c2cc(Cl)ccc21 [DIAZEPAM]	–	–	<709 s	245 s	–	–
NC(=O)[C@@H]1CCCN1C(=O)[C@H](Cc1c[nH]cn1)NC(=O)[C@@H]1CCC(=O)N1 [PROTIRELIN]	173 s	<44 s	<377 s	663 s	–	–
COc1cccc(N2CCN(CC(=O)NC3c4c(O)c(C)cc(C)c4CC3(C)C)CC2)c1 (configuration not stated)	210 s	<54 s	<373 s	625 s	> 15 µM	Time (Mus musculus [7]): 119 s; Time (Mus musculus [8]): 123 s; Time (Mus musculus [9]): 120 s
COc1cccc2c1CCC(=O)N2CCCN1CCN(c2cccc(N)c2)CC1	–	–	<1380 s	553 s	–	–
O=C(Oc1ccc2c(c1)CCC(=O)N2CCCN1CCN(c2ccccc2)CC1)c1ccccc1	–	–	<1097 s	561 s	–	IC50 [5]: > 10 µM
COc1cccc2c1CCC(=O)N2CCCN1CCN(c2cccc(Br)c2)CC1	136 s	<61 s	<267 s	498 s	0.42 µM	–
CSc1cccc2c1CCC(=O)N2CCCN1CCN(c2cccc(Cl)c2)CC1	–	–	439 s	363 s	–	–
COc1ccc2c(c1)N(CCCN1CCN(c3cccc(Cl)c3)CC1)C(=O)CC2	–	–	<1280 s	566 s	–	–
O=c1ccc2ccc(O)cc2n1CCCN1CCN(c2ccc(F)cc2)CC1	–	–	582 s	561 s	1.32 µM	–
Nc1cccc(N2CCN(CCCN3C(=O)CCc4c(Cl)cccc43)CC2)c1	–	–	646 s	504 s	0.71 µM	–
CN(C)CCCN1c2ccccc2CCc2ccccc21 [IMIPRAMINE]	177 s	290 s	–	–	–	Time (Mus musculus [11]): <109 s; Time (Mus musculus [12]): 122 s; Time (Mus musculus [13]): 158 s; Time (Mus musculus [14]): 160 s; Time (Mus musculus [15]): 198 s; Time (Mus musculus [16]): 178 s
CC(=O)Nc1cccc(N2CCN(CCCN3C(=O)CCc4c(Cl)cccc43)CC2)c1	–	–	–	565 s	0.67 µM	Sleeping time (Mus musculus [17]): <778 s
O=C1CCc2c(Cl)cccc2N1CCCN1CCN(c2cccc([N+](=O)[O-])c2)CC1	152 s	110 s	–	–	0.39 µM	–
O=C1CCc2c(O)cccc2N1CCCN1CCN(c2cccc(Cl)c2)CC1	–	–	516 s	585 s	–	–
Cc1ccccc1NC(=N)Nc1ccccc1C	153 s	<101 s	–	–	–	RRT (Mus musculus [18]): <81 s and <210 s
COc1cccc2c1N(CCCN1CCN(c3cccc(Cl)c3)CC1)C(=O)CC2	128 s	109 s	–	–	0.6 µM	–
